CHRM5 antagonist – blocks acetylcholine activation of human M5 receptor | 360,000 tested, 0.59% active | inhibition, % at 3 µM | CHO-hM5 cells, Fluo-8 calcium fluorescence, ACh EC80 | P08912;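 active = inhibition above a per-plate cutoff, the mean of that plate's test compounds plus 3 SD, cut at about 27% in these data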
Target sequence (P08912 whole entry, looked up): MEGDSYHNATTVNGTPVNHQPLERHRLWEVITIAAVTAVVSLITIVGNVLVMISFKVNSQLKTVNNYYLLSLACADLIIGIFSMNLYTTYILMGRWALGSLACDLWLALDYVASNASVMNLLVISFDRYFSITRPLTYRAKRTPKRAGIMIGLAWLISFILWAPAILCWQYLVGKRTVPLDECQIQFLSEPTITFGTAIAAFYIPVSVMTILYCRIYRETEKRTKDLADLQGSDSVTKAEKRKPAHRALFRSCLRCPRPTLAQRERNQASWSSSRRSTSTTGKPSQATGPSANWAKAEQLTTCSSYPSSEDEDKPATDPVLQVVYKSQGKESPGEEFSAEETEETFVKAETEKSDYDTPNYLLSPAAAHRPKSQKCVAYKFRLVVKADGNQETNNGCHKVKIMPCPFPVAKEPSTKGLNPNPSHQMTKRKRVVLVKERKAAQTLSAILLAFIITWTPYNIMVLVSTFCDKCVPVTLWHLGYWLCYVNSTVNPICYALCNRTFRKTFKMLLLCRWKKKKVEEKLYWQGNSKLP
M5 PAM – potentiates acetylcholine response at human M5 receptor; AID 624038; 360,000 tested, 0.3% active; CHO-K1 hM5, Fluo-8 calcium, ACh EC20 PAM; 0% = ACh EC20, 100% = ACh EC100; activation, % at 3 µM; P08912;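 active = activation above the run cutoff, the mean activation of all test compounds plus 3 SD, cut at about 18% in these data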
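System: CHO-K1 cell line with stable human muscarinic M5 receptor expression | Also added: EC20 acetylcholine as agonist stimulus | Compound: One concentration, 3 µM final (nominal) | Timing: Fluo-8 loading 80 min at 37 °C plus 30 min room temperature | Measured by: Fluo-8 calcium dye fluorescence, kinetic read | Read-out basis: % activation, ACh-normalized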
M5 ag – CHRM5 agonism in calcium assay; 360,000 tested, 0.19% active; activation, % at 3 µM; P08912; CHO-K1 hM5 cells, Fluo-8 calcium fluorescence; 0% DMSO wells, 100% maximal acetylcholine response;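 active = activation above the run's mean over test compounds plus 3 SD, cut at about 23% in these data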;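 also: signal is peak over basal fluorescence ratio across the kinetic read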
M4 PAM – positive allosteric modulators of human muscarinic M4 receptor; P08173; AID 624126; activation, % at 3 µM; CHO-K1 hM4/Gqi5, Fluo-8 calcium fluorescence, ACh EC20; 0% = ACh EC20, 100% = maximal ACh; 360,000 tested, 0.4% active;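 active = activation above its plate's cutoff, the mean activation of sample wells plus 3 SD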
M4 antag – blocks acetylcholine activation of human M4 receptor; CHO-hM4 cells, ACh EC80, Fluo-8 calcium fluorescence; inhibition, % at 3 µM; AID 624125; 360,000 tested, 0.73% active;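 active = inhibition above its plate's cutoff, the mean inhibition of sample wells plus 3 SD, cut at about 27% in these data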
M4 ag – CHRM4 agonism in calcium assay | activation, % at 3 µM | CHO-K1 hM4/Gqi5, Fluo-8 calcium fluorescence; vehicle 0%, full acetylcholine response 100% | AID 624127 | 360,000 tested, 0.14% active | P08173;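 active = activation above the run mean over all test wells plus 3 SD, cut at about 32% in these data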;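 also: peak over basal fluorescence ratio per well then scaled between controls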
Numbers stand for hits; n = inactive. Compounds with a hit are over-represented: about 1.8% of the library has one in this group of screens.

SMILES | CHRM5 antagonist | M5 PAM | M5 ag | M4 PAM | M4 antag | M4 ag
Cc1cccc(C(=O)O/N=C(\N)c2cccc([N+](=O)[O-])c2)c1 | n | n | n | n | n | n
CCOC(=O)CSc1nc(C)c2ccccc2n1 | n | n | n | n | n | n
CCOC(=O)/C(C(=Nc1ccccc1)Nc1ccccc1)=C(\C)O | n | n | n | n | n | n
Cn1c(=O)[nH]c(=O)c2c1nc(CN1CCN(c3ccccc3F)CC1)n2CCCc1ccccc1 | n | n | n | 22 | n | n
CCOC(=O)c1ccc(S(=O)(=O)Nc2cc(S(=O)(=O)Nc3ccc(OC)cc3)ccc2O)cc1 | n | 18.3 | n | n | n | n
COC(=O)Cc1ccc(OC2(C)CCN(Cc3ccccc3)C2)cc1 (stereo unspecified) | n | n | n | n | 63 | n
CC(=O)c1ccc(NC(=O)CSc2ccc(-c3sc(C)nc3C)nn2)cc1 | 32 | n | n | n | n | n
CCC(=O)N1CCN(C(=O)c2ccccc2)CC1 | n | n | n | n | 74.5 | n
CCCC(=O)NC(=S)Nc1ccc(S(=O)(=O)N2CCc3ccccc32)cc1 | n | n | n | n | n | n
COc1ccc(S(=O)(=O)N2CCCC(C(=O)NC3CC3)C2)cc1Cl (stereo unspecified) | n | n | n | n | n | n
O=c1c(-c2ccccc2)c(O)c2cccc3c2n1CCC3 | n | n | n | 17.3 | n | n
CC(=O)N1c2ccccc2NC2=C(C(=O)CCC2)C1c1ccco1 (stereo unspecified) | n | 21 | n | n | n | n
C=CCN(C(=O)C1CC(=O)N(C2CCCC2)C1)c1nc(-c2ccc(S(C)(=O)=O)cc2)cs1 (stereo unspecified) | n | n | n | n | n | 32
Cc1ccc(NS(=O)(=O)c2ccc(C(=O)N3CCC3)cc2)cc1 | n | n | n | n | n | n
O=C(NCc1cccnc1)/C(=C/c1ccc(-c2ccc(Cl)cc2)o1)S(=O)(=O)c1ccccc1 | n | n | n | n | 27.6 | n
CCOC(=O)C1=C(C)N(CCCC(=O)O)C(=O)NC1c1ccccc1 (stereo unspecified) | n | n | n | n | n | n
Cn1c(CNC(=O)C2CCCCC2)cc2cc(Cl)ccc21 | n | n | n | 17 | n | n
Cc1ccc(-c2nn(-c3ccccc3)cc2/C=N/NC(=O)c2ccc(Br)o2)cc1 | n | n | n | n | n | n
O=C(c1ccc(OC2CCN(Cc3ccccn3)CC2)cc1)N1CCCC(O)C1 (stereo unspecified) | n | 24 | n | n | n | n
CC1(C(=O)NCc2cccs2)CCN1C(=O)Cc1cccc2ccccc12 (stereo unspecified) | n | n | n | n | n | n
Cc1cc(N2CCC(C)CC2)c(F)cc1[N+](=O)[O-] | n | n | n | n | n | n
O=[N+]([O-])c1ccc(NN=Cc2cccc(O)c2)nc1 | n | n | n | n | n | n
C=CC[C@H](CC(=O)N(CCO)Cc1ccccc1)C(=O)N[C@H](COC(=O)[C@@H](CC=C)CC(=O)OC(C)(C)C)Cc1c[nH]c2ccccc12 | n | n | n | n | 27 | n
CN1CCN(CC#CCC(O)(c2ccccc2)c2ccccc2)CC1 | n | n | n | n | n | n
O=C(CN1C(=O)NC2(CCc3ccccc32)C1=O)NCc1ccc(Cl)cc1 (stereo unspecified) | n | n | n | 23.7 | n | n
SMILES | CHRM5 antagonist | M5 PAM | M5 ag | M4 PAM | M4 antag | M4 ag
O=c1[nH]c(=S)[nH]c2c1C(c1cccc(C(F)(F)F)c1)OC(CCc1ccccc1)C2 (stereo unspecified) | n | n | n | n | n | n
CC(NC(=O)Cc1cccs1)C(c1cccs1)N1CCOCC1 (stereo unspecified) | n | n | n | 35.6 | n | n
CCN(CC)CCNC(=O)c1ccc(NC(=O)c2cccc(S(=O)(=O)N3CCCCCC3)c2)cc1 | 79 | n | n | n | 79 | n
CCCc1c(C(=O)N/N=C/c2ccc3c(c2)OCO3)nnn1-c1nonc1N | n | n | n | n | n | n
O=C1C2C3c4ccccc4C(c4ccccc43)[C@@H]2C(=O)N1c1ccccn1 (stereo partly specified) | n | n | n | n | n | n
O=C(Nc1ccccc1-c1ccccc1)NC1CC2CCCC(C1)N2Cc1ccc(F)cc1 (stereo unspecified) | 34 | n | n | n | 58 | n
COc1cccc(-c2nc(-c3ccccc3)c3ccc(Cl)cc3n2)c1 | n | n | n | n | n | n
O=C(CSCc1ccc(F)cc1)N1CCN(c2ccccc2)CC1 | n | n | n | 30 | n | n
Cc1ccc2c(C(=O)CN3CCCCC3)c(C)[nH]c2c1 | n | n | n | n | n | n
COc1ccc(-n2c(CSc3nc(C)cc(C)n3)nnc2SCC(=O)Nc2nccs2)cc1 | n | n | n | n | n | n
CC(=O)Nc1ccc(NC(=O)C(C)OC(=O)CNS(=O)(=O)c2ccc(Br)cc2Cl)cc1 (stereo unspecified) | n | n | n | n | n | n
N=C1/C(=C/c2coc3ccccc3c2=O)C(=O)N=C2SC(c3ccco3)=NN12 | 53.4 | n | 222.9 | n | n | 64.3
Cc1cccc(CN(C(=S)Nc2c(C)cccc2C)c2cccnc2)c1 | n | 18 | n | n | n | n
CCOC(=O)CN(C(=O)CSc1nnc(CNc2ccc(F)cc2)o1)c1ccccc1 | n | n | n | n | n | n
CCOc1ccc(C(=O)OCC(=O)N2CCCC2)cc1OCC | n | n | n | n | n | n
CCOc1cccc(-c2cc(NCCc3ccccn3)n3nccc3n2)c1 | n | n | n | n | n | n
CCCCc1ccc(NC(=O)CSc2nnc(CNC(=O)c3ccco3)o2)cc1 | n | n | n | n | n | n
COCC(=O)NNS(=O)(=O)c1ccccc1[N+](=O)[O-] | n | 20 | n | n | n | n
O=C(NCc1cccs1)c1csc(COCCO)n1 | n | n | n | n | n | n
Cc1onc(-c2c(Cl)cccc2Cl)c1C(=O)N1CCc2ccccc2C1 | n | n | n | n | 32.0 | n
COc1ccc(NC(=O)Nc2ccc([N+](=O)[O-])cc2)cn1 | 34 | n | n | n | n | n
COc1cc(C(C)=O)ccc1OCC(=O)Nc1ccc(C)c(S(=O)(=O)N2CCCCCC2)c1 | 32 | n | n | n | n | n
COc1ccc(C2CC(=O)C(C=NCCO)=C(O)C2)cc1 (stereo unspecified) | n | 19.0 | n | n | n | n
Cc1nc(Cl)sc1C(=O)Nc1cc(F)cc(F)c1 | n | n | n | n | n | n
COc1ccc(CNCc2cn(-c3cccc(F)c3)nc2-c2ccc(C)o2)cc1 | n | n | n | n | 34 | n

Source: PubChem (The Scripps Research Institute Molecular Screening Center)
